In ChEMBL document CHEMBL1152452, “Modifications incorporated in CpG motifs of oligodeoxynucleotides lead to antagonist activity of toll-like receptors 7 and 9” (2009):
Activity calls are given as the source filed them. The rule behind the calls is not given here.

Assays:
Mus musculus [1] = test: Immunostimulatory activity in C57BL/6 mouse assessed as induction of KC level in serum at 2 mg/kg, sc after 2 hrs by Luminex multiplex assay; type: functional, organism-based; parameters: dose 2 mg/kg
Method in brief: (§1)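 Female C57BL/6 mice, 5–6 weeks old, n = 3, received a single 2 mg/kg subcutaneous ODN injection in the right flank. Blood was taken by retro-orbital bleeding 2 h later. Naive mice served as baseline. Representative of three experiments.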

Mus musculus [2] = test: Immunostimulatory activity in C57BL/6 mouse assessed as inhibition of 5'-CTATCTGACGTTCTCTGT-3'-induced IL12 production in serum at 2 mg/kg, sc administered 24 hrs prior to 5'-CTATCTGACGTTCTCTGT-3' challenge measured after 2 hrs by sandwich ELISA; type: functional; conditions: C57BL/6, sc, route subcutaneous
Method in brief: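 C57BL/6 mice were pretreated sc in the right flank with 2, 5 or 10 mg/kg ODN. After 24 h, the TLR9 agonist ODN was given at 0.5 mg/kg sc in the left flank. Serum IL-12 was measured by ELISA 2 h later. Representative of two experiments.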

Mus musculus [3] = test: Immunostimulatory activity in C57BL/6 mouse assessed as induction of MIP-1alpha level in serum at 2 mg/kg, sc after 2 hrs by Luminex multiplex assay; type: functional, organism-based; parameters: dose 2 mg/kg; method in brief: as §1
Mus musculus [4] = test: Immunostimulatory activity in C57BL/6 mouse assessed as inhibition of 5'-CTATCTGACGTTCTCTGT-3'-induced MCP1 production in serum at 2 mg/kg, sc administered 24 hrs prior to 5'-CTATCTGACGTTCTCTGT-3' challenge measured after 2 hrs by Luminex multiplex assay; type: functional, organism-based; parameters: dose 2 mg/kg
Method in brief: (§2)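 C57BL/6 mice received 2 mg/kg ODN sc in one flank. After 24 h, the TLR9 agonist ODN was given at 0.5 mg/kg sc in the opposite flank. Blood was drawn 2 h later and serum cytokines/chemokines were quantified by Luminex multiplex assay. Percent inhibition was taken against the agonist alone. Representative of three experiments.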

[5] = molecular target: T1, Toll-like receptor 9 (Mus musculus) (UniProt Q9EQU3); test: Activation of mouse TLR9 expressed in HEK293 cells assessed as NF-kappaB level at 0.3 ug/mL after 18 hrs by reporter gene assay; type: cell-based
T1 sequence (whole entry): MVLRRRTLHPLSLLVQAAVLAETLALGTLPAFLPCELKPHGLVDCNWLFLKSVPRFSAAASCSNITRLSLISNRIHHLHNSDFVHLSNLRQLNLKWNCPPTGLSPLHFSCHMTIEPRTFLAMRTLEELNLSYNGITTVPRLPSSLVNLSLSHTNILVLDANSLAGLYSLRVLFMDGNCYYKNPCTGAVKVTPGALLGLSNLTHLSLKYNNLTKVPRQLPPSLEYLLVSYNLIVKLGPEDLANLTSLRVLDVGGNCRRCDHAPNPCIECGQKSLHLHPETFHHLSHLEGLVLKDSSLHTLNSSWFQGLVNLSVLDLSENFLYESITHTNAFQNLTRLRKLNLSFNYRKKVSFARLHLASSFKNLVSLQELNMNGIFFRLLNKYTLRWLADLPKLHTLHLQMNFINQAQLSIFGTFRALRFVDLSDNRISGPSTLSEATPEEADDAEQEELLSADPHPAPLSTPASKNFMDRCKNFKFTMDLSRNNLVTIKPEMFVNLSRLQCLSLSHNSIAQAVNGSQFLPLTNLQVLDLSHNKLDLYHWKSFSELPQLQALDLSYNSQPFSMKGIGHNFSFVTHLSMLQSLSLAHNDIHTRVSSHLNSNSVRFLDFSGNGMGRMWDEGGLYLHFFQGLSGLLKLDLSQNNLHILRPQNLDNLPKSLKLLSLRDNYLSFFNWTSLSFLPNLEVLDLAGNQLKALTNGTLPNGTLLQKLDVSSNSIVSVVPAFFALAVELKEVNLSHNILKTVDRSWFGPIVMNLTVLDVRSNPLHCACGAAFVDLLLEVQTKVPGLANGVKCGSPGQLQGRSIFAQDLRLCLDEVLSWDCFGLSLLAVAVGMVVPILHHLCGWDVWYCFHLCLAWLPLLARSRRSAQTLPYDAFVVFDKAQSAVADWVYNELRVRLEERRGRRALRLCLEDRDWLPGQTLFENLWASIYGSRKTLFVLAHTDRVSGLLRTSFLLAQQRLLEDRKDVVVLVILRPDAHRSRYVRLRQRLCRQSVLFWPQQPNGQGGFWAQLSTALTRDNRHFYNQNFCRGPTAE
Method in brief: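 HEK293 cells stably expressing mouse TLR9 were transiently transfected with a SEAP reporter for 6 h, then stimulated with ODN at 0.1, 0.3 or 1 μg/mL for 18 h. Reporter expression is given as fold change in NF-κB activity over medium. Representative of two independent experiments.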

Mus musculus [6] = test: Immunostimulatory activity in C57BL/6 mouse assessed as inhibition of 5'-CTATCTGACGTTCTCTGT-3'-induced MIP-1alpha production in serum at 2 mg/kg, sc administered 24 hrs prior to 5'-CTATCTGACGTTCTCTGT-3' challenge measured after 2 hrs by Luminex multiplex assay; type: functional, organism-based; parameters: dose 2 mg/kg; method in brief: as §2
Mus musculus [7] = test: Immunostimulatory activity in C57BL/6 mouse assessed as induction of IL10 level in serum at 2 mg/kg, sc after 2 hrs by Luminex multiplex assay; type: functional, organism-based; parameters: dose 2 mg/kg; method in brief: as §1
Mus musculus [8] = test: Immunostimulatory activity in C57BL/6 mouse assessed as inhibition of 5'-CTATCTGACGTTCTCTGT-3'-induced IL10 production in serum at 2 mg/kg, sc administered 24 hrs prior to 5'-CTATCTGACGTTCTCTGT-3' challenge measured after 2 hrs by Luminex multiplex assay; type: functional, organism-based; parameters: dose 2 mg/kg; method in brief: as §2
Splenocyte [9] = test: Inhibition of 5'-CTATCTGACGTTCTCTGT-3'-induced IL12 secretion in C57BL/6 mouse splenocytes after 24 hrs by sandwich ELISA; type: functional, cell-based
Method in brief: (§3)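 Splenocytes from 5–8-week C57BL/6 mice, 5 × 10^6 cells/mL in RPMI complete medium, were co-incubated with the TLR9 agonist ODN (1 µg/mL) plus test ODN at 1 or 4 µg/mL, or over a concentration series, at 37 °C for 24 h. Supernatant IL-12 or IL-6 was measured by sandwich ELISA. Runs were done in duplicate, with three independent experiments.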

Splenocyte [10] = test: Inhibition of 5'-CTATCTGACGTTCTCTGT-3'-induced IL6 secretion in C57BL/6 mouse splenocytes after 24 hrs by sandwich ELISA; type: functional, cell-based; method in brief: as §3
Splenocyte [11] = test: Immunostimulatory activity in C57BL/6 mouse splenocytes assessed as induction of IL12 secretion at 2 to 10 ug/ml after 24 hrs by sandwich ELISA; type: functional, cell-based
Method in brief: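 C57BL/6 splenocytes (mice 5–8 weeks) at 5 × 10^6 cells/mL in RPMI complete medium. ODNs dissolved in PBS were added and the cells incubated at 37 °C for 24 h. Supernatant IL-12 or IL-6 was measured by sandwich ELISA. Runs were done two or three times, in duplicate per concentration.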

Mus musculus [12] = test: Immunostimulatory activity in C57BL/6 mouse assessed as inhibition of TLR3 agonist-induced IP10 production in serum at 10 mg/kg, sc administered 24 hrs prior to TLR3 agonist challenge measured after 2 hrs by Luminex multiplex assay

| Activity [5] | Structure (SMILES) | Activity (Mus musculus [1]) | inhibition in vivo at 2 mg/kg (Mus musculus [2]) [%] | Activity (Mus musculus [3]) | Activity (Mus musculus [4]) | Activity (Mus musculus [6]) | Activity (Mus musculus [7]) | Activity (Mus musculus [8]) | Activity (Splenocyte [9]) | Activity (Splenocyte [10]) | Activity (Splenocyte [11]) | Activity (Mus musculus [12]) |
| --- | --- | --- | --- | --- | --- | --- | --- | --- | --- | --- | --- | --- |
| inactive | COC1[C@H](n2cc(C)c(N)nc2=O)O[C@H](COP(=O)(S)O[C@H]2C[C@H](n3cnc4c(N)ncnc43)O[C@@H]2COP(=O)(S)O[C@H]2C[C@H](n3cnc4c(=O)[nH]c(N)nc43)O[C@@H]2COP(=O)(S)O[C@H]2C[C@H](n3cc(C)c(=O)[nH]c3=O)O[C@@H]2COP(=O)(S)O[C@H]2C[C@H](n3ccc(N)nc3=O)O[C@@H]2COP(=O)(S)O[C@H]2C[C@H](n3cc(C)c(=O)[nH]c3=O)O[C@@H]2COP(=O)(S)O[C@H]2C[C@H](n3cnc4c(N)ncnc43)O[C@@H]2COP(=O)(S)O[C@H]2C[C@H](n3cc(C)c(=O)[nH]c3=O)O[C@@H]2COP(=O)(S)O[C@H]2C[C@H](n3ccc(N)nc3=O)O[C@@H]2CO)[C@H]1OP(=O)(S)OC[C@H]1O[C@@H](n2cnc3c(=O)[nH]c(N)nc32)C[C@@H]1OP(=O)(S)OC[C@H]1O[C@@H](n2cc(C)c(=O)[nH]c2=O)C[C@@H]1OP(=O)(S)OC[C@H]1O[C@@H](n2cc(C)c(=O)[nH]c2=O)C[C@@H]1OP(=O)(S)OC[C@H]1O[C@@H](n2ccc(N)nc2=O)C[C@@H]1OP(=O)(S)OC[C@H]1O[C@@H](n2cc(C)c(=O)[nH]c2=O)C[C@@H]1OP(=O)(S)OC[C@H]1O[C@@H](n2ccc(N)nc2=O)C[C@@H]1OP(=O)(S)OC[C@H]1O[C@@H](n2cc(C)c(=O)[nH]c2=O)C[C@@H]1OP(=O)(S)OC[C@H]1O[C@@H](n2cnc3c(=O)[nH]c(N)nc32)C[C@@H]1OP(=O)(S)OC[C@H]1O[C@@H](n2cc(C)c(=O)[nH]c2=O)C[C@@H]1O (stereo partly drawn) | inactive | 50 | inactive | Active | Active | inactive | Active | Dose-dependent effect | Dose-dependent effect | Active | – |
| inactive | COC1[C@H](n2cnc3c(=O)[nH]c(N)nc32)O[C@H](COP(=O)(S)O[C@H]2C[C@H](n3cc(C)c(N)nc3=O)O[C@@H]2COP(=O)(S)O[C@H]2C[C@H](n3cnc4c(N)ncnc43)O[C@@H]2COP(=O)(S)O[C@H]2C[C@H](n3cnc4c(=O)[nH]c(N)nc43)O[C@@H]2COP(=O)(S)O[C@H]2C[C@H](n3cc(C)c(=O)[nH]c3=O)O[C@@H]2COP(=O)(S)O[C@H]2C[C@H](n3ccc(N)nc3=O)O[C@@H]2COP(=O)(S)O[C@H]2C[C@H](n3cc(C)c(=O)[nH]c3=O)O[C@@H]2COP(=O)(S)O[C@H]2C[C@H](n3cnc4c(N)ncnc43)O[C@@H]2COP(=O)(S)O[C@H]2C[C@H](n3cc(C)c(=O)[nH]c3=O)O[C@@H]2COP(=O)(S)O[C@H]2C[C@H](n3ccc(N)nc3=O)O[C@@H]2CO)[C@H]1OP(=O)(S)OC[C@H]1O[C@@H](n2cc(C)c(=O)[nH]c2=O)C[C@@H]1OP(=O)(S)OC[C@H]1O[C@@H](n2cc(C)c(=O)[nH]c2=O)C[C@@H]1OP(=O)(S)OC[C@H]1O[C@@H](n2ccc(N)nc2=O)C[C@@H]1OP(=O)(S)OC[C@H]1O[C@@H](n2cc(C)c(=O)[nH]c2=O)C[C@@H]1OP(=O)(S)OC[C@H]1O[C@@H](n2ccc(N)nc2=O)C[C@@H]1OP(=O)(S)OC[C@H]1O[C@@H](n2cc(C)c(=O)[nH]c2=O)C[C@@H]1OP(=O)(S)OC[C@H]1O[C@@H](n2cnc3c(=O)[nH]c(N)nc32)C[C@@H]1OP(=O)(S)OC[C@H]1O[C@@H](n2cc(C)c(=O)[nH]c2=O)C[C@@H]1O (stereo partly drawn) | inactive | 14 | inactive | Active | Active | inactive | Active | Dose-dependent effect | Dose-dependent effect | Active | inactive |
